Results taken from ChEMBL document CHEMBL5705891, “Small-molecule kinase inhibitors provide insight into Mps1 cell cycle function” (Nat Chem Biol, 2010).
Values belong to the molecule of their own block, whether it stands above or below them. Active and inactive are the calls of the source. The calls are words filed in the database; no cut-off is given here.

What was measured:
[1] = biological target: Dual specificity mitogen-activated protein kinase kinase 3 (Homo sapiens) (UniProt P46734); test: Inhibition of MEK3 (unknown origin) assessed as residual enzyme activity at 10 uM by Ambit kinase binding assay relative to control
Sequence of Dual specificity mitogen-activated protein kinase kinase 3 (Homo sapiens) (P46734 whole entry): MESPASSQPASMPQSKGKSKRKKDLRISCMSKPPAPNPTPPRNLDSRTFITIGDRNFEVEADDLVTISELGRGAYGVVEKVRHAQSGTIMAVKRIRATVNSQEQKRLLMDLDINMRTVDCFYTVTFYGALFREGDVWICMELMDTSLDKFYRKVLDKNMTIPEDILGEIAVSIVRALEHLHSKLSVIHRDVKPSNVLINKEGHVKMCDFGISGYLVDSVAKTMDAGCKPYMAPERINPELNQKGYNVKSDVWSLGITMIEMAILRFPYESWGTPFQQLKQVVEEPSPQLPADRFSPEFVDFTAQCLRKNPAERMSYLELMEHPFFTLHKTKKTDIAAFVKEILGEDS

[2] = biological target: MAP kinase-interacting serine/threonine-protein kinase 2 (Homo sapiens) (UniProt Q9HBH9); test: Inhibition of MKNK2 (unknown origin) assessed as residual enzyme activity at 10 uM by Ambit kinase binding assay relative to control
[3] = biological target: Bone morphogenetic protein receptor type-2 (Homo sapiens) (UniProt Q13873); test: Inhibition of BMPR2 (unknown origin) assessed as residual enzyme activity at 10 uM by Ambit kinase binding assay relative to control
[4] = biological target: Serine/threonine-protein kinase 16 (Homo sapiens) (UniProt O75716); test: Inhibition of STK16 (unknown origin) assessed as residual enzyme activity at 10 uM by Ambit kinase binding assay relative to control
[5] = biological target: Receptor-interacting serine/threonine-protein kinase 4 (Homo sapiens) (UniProt P57078); test: Inhibition of RIPK4 (unknown origin) assessed as residual enzyme activity at 10 uM by Ambit kinase binding assay relative to control
[6] = biological target: BMP-2-inducible protein kinase (Homo sapiens) (UniProt Q9NSY1); test: Inhibition of BIKE (unknown origin) assessed as residual enzyme activity at 10 uM by Ambit kinase binding assay relative to control
Sequence of BMP-2-inducible protein kinase (Homo sapiens) (Q9NSY1 whole entry, looked up): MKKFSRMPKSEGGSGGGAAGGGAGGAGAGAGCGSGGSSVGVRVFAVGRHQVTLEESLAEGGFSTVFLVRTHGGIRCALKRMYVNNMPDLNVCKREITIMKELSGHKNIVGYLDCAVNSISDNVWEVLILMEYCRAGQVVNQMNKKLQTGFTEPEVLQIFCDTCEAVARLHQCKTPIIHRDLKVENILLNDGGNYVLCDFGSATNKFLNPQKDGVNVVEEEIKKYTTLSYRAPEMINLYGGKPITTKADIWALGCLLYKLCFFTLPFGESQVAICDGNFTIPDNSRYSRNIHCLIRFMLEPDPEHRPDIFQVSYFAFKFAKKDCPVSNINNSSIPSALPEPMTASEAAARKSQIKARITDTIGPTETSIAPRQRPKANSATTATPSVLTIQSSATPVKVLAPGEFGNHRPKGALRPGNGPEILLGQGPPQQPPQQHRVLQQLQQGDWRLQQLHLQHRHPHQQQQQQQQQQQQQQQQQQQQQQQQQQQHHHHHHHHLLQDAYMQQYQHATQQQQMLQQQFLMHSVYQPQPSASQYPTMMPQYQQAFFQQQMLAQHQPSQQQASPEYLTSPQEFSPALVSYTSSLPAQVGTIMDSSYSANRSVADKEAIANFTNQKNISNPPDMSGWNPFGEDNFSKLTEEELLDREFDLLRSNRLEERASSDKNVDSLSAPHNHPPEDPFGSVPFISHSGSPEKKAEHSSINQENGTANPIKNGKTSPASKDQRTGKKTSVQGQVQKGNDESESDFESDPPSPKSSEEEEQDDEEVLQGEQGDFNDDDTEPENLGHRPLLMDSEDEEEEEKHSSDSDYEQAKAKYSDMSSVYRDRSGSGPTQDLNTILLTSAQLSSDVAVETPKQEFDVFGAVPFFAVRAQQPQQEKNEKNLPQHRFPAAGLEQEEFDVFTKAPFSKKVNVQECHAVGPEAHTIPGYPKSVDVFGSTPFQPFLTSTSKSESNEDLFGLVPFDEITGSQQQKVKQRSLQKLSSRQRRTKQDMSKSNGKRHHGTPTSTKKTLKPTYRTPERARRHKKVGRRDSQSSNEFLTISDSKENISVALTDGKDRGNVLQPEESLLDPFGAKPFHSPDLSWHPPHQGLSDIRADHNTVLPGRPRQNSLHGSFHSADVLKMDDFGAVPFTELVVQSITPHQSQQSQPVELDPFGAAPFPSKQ

[7] = biological target: Serine/threonine-protein kinase tousled-like 2 (Homo sapiens) (UniProt Q86UE8); test: Inhibition of TLK2 (unknown origin) assessed as residual enzyme activity at 10 uM by Ambit kinase binding assay relative to control
Sequence of Serine/threonine-protein kinase tousled-like 2 (Homo sapiens) (Q86UE8 whole entry, looked up): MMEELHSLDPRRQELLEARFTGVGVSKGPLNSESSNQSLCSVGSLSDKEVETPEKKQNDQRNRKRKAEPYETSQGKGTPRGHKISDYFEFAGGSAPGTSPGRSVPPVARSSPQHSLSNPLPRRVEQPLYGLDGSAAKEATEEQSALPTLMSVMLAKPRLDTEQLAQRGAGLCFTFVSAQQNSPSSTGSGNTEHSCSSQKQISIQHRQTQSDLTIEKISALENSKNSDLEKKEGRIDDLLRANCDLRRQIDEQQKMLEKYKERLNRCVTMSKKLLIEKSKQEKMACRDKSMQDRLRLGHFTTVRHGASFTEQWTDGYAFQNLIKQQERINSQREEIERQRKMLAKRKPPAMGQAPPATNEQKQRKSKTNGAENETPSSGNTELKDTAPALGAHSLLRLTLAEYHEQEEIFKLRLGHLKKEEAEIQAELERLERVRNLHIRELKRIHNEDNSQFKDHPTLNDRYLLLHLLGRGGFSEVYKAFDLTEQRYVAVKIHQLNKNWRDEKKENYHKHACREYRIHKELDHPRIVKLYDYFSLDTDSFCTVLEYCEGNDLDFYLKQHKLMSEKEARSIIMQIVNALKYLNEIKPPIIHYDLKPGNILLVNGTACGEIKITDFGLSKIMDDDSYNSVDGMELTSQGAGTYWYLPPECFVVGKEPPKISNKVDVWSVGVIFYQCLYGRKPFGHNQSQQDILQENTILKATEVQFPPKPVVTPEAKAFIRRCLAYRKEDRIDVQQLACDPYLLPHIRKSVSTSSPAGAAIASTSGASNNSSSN

A549 = test: Antiproliferative activity against human A549 cells assessed as loss of clonal survival upto 10 uM incubated for 10 days by crystal violet staining based assay; type: functional, cell-based; conditions: time 10.0 day
Method in brief: (§1)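 Colony outgrowth: cells plated at 200 cells per 60-mm dish, exposed to compound or DMSO vehicle and stained with crystal violet after 10 days. HCT116 grown in McCoy's 5A; A549 and HeLa in DMEM; hTERT-RPE1 in DMEM/F-12. All media had 10% FBS and penicillin/streptomycin, 37°C, 5% CO2. Quantified from 3 independent experiments, mean + SD, Student's t test.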

MCF-10A = test: Antiproliferative activity against human MCF-10A cells at 10 uM incubated for 4 days by Syto60 staining based assay; type: toxicity, cell-based; conditions: 96 h, time 4 day
Method in brief: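 Proliferation read by Syto60 nucleic acid stain fluorescence (excitation 635 nm, emission 695 nm) after treatment for up to 96 h. Each time point normalized to its DMSO control. Mean ± SD from 4 independent experiments. Cells kept at 37°C, 5% CO2 in 10% FBS-supplemented medium.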

[8] = biological target: Mitogen-activated protein kinase 1 (Homo sapiens, UniProt P28482); test: Binding affinity to ERK2 (unknown origin) assessed as dissociation constant by Ambit kinase binding assay
TERT-RPE1 [9] = test: Induction of aneuploidy in human TERT-RPE1 cells assessed as average chromosome number at 10 uM treated for 24 hrs by karyo-typing analysis (reference value: 45.9 +/- 0.3); type: functional
Method in brief: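 Asynchronous cells were exposed to 10 μM compound for 24 h. Medium was then replaced with medium containing 100 ng/mL colcemid for 2 h to arrest cells in metaphase, after which cells were harvested and karyotyped.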

HCT-116 [10] = test: Induction of aneuploidy in human HCT-116 cells at 10 uM incubated for 4 days by FACS analysis; type: functional, cell-based; conditions: time 4.0 day
Method in brief: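 HCT116 cells were treated with 10 μM compound or DMSO vehicle for the indicated times up to 96 h, then DNA content was profiled by flow cytometry.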

HeLa S3 = test: Reversal of nocodazole-induced mitotic arrest in human HeLa S3 cells expressing histone H2B-GFP assessed as nuclear envelope reassembly at 10 uM measured for 20 to 60 mins by immunofluorescence analysis; type: functional, cell-based; conditions: time 20-60 min
[11] = biological target: Aurora kinase B (Homo sapiens) (UniProt Q96GD4); test: Inhibition of Aurora B activation in human U2OS cells by Western blot analysis; type: cell-based
Sequence of Aurora kinase B (Homo sapiens) (Q96GD4 whole entry): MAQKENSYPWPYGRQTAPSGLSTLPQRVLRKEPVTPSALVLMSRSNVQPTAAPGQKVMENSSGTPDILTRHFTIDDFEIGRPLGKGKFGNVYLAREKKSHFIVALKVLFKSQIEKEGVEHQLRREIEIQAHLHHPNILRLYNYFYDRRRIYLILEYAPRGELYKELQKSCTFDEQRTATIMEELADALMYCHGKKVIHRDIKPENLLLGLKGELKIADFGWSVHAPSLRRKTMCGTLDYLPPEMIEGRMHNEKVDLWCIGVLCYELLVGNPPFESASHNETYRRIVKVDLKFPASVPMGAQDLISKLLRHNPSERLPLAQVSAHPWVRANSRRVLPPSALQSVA

[12] = biological target: Tyrosine-protein kinase Fer (Homo sapiens) (UniProt P16591); test: Inhibition of FER (unknown origin) assessed as residual enzyme activity at 10 uM by Ambit kinase binding assay relative to control
Sequence of Tyrosine-protein kinase Fer (Homo sapiens) (P16591 whole entry, looked up): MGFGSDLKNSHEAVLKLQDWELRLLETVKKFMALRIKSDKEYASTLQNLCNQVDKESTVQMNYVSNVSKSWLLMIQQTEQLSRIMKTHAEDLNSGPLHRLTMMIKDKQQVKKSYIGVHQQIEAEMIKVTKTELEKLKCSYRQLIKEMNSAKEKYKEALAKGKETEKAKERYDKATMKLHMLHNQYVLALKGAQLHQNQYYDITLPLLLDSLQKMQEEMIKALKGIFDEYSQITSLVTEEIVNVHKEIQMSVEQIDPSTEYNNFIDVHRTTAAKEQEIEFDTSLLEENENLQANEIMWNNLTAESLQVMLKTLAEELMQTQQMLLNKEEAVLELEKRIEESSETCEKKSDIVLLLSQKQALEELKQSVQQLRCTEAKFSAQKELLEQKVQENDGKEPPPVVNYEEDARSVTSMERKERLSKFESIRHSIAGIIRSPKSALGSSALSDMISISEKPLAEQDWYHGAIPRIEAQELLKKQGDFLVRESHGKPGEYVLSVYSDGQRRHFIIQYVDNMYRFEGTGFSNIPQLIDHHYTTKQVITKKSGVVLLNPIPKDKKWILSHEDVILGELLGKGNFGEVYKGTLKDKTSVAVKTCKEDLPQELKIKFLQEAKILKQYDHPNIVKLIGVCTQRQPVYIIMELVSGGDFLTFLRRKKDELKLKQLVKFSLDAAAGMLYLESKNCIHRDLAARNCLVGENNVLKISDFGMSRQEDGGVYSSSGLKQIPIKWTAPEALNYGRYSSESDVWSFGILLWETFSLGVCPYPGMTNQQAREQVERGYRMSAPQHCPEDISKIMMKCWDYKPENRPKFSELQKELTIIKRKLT

Insulin receptor [13] = biological target: T1, Insulin receptor (Homo sapiens, UniProt P06213); test: Inhibition of INSR (unknown origin) assessed as residual enzyme activity at 10 uM by Ambit kinase binding assay relative to control
T1 sequence (P06213 28-758 limits assumed): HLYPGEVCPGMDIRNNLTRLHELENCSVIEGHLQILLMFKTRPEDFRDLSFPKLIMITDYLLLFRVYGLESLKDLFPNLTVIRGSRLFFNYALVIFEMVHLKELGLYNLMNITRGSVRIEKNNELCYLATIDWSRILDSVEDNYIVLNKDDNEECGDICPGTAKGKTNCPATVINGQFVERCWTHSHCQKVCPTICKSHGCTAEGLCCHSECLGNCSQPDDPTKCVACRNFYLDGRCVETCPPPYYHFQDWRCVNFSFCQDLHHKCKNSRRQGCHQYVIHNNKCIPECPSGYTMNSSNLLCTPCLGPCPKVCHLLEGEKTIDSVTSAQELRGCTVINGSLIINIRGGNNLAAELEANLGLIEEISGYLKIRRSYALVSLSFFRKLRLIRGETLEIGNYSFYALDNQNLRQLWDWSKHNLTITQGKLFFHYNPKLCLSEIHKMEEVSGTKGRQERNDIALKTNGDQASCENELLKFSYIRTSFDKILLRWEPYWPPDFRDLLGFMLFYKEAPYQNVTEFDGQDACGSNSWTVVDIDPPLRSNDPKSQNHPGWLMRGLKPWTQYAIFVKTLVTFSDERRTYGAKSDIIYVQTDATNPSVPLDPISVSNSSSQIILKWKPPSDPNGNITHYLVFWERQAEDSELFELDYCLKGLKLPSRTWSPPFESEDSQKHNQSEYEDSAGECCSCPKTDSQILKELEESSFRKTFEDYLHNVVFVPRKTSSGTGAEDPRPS
T1 sequence (P06213 763-1382 limits assumed): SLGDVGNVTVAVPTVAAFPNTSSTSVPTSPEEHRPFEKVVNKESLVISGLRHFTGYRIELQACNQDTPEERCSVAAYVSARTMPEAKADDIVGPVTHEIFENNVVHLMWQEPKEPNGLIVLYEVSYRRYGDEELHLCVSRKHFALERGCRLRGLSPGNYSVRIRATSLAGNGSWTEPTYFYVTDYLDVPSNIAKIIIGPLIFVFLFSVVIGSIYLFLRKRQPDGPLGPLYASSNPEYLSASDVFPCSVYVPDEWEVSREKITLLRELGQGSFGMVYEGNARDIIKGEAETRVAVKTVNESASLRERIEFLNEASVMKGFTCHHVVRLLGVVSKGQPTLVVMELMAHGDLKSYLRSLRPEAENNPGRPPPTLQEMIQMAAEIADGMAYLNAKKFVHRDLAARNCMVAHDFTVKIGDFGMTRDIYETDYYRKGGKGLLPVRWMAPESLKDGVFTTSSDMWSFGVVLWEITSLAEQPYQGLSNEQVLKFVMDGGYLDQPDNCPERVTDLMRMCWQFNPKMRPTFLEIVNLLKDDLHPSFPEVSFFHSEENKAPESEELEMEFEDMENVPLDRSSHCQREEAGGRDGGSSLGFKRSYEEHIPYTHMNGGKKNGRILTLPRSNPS

UTRM10 = test: Induction of aneuploidy in UTRM10 cells (unknown origin) expressing LAP-tagged Mps1 M602Q mutant co-transfected with H2B-EYFP at 10 uM by time-lapse microscopy; type: functional, cell-based
Method in brief: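 UTRM10 LAP-Mps1 cells transfected with H2B-EYFP were treated and imaged by time-lapse in a heated chamber (37°C, 5% CO2).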

[14] = biological target: Proto-oncogene tyrosine-protein kinase ROS (Homo sapiens) (UniProt P08922); test: Inhibition of ROS1 (unknown origin) assessed as residual enzyme activity at 10 uM by Ambit kinase binding assay relative to control
U2OS = test: Induction of aneuploidy in UTRM10 cells (unknown origin) expressing LAP-tagged Mps1 M602Q mutant at 5 uM treated for 48 hrs by FACS analysis; type: functional, cell-based
Method in brief: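 UTRM10 cells expressing RNAi-resistant LAP-Mps1 WT or M602Q were treated with compound or DMSO for 48 h, then DNA content was analysed by FACS.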

HCT-116 [15] = test: Antiproliferative activity against human HCT-116 cells with p53-/- assessed as loss of clonal survival upto 10 uM incubated for 10 days by crystal violet staining based assay; type: functional, cell-based; conditions: time 10.0 day; method in brief: as §1
Insulin receptor [16] = biological target: T1, Insulin receptor; test: Binding affinity to INSR (unknown origin) assessed as dissociation constant by Ambit kinase binding assay
TERT-RPE1 [17] = test: Antiproliferative activity against hTERT-RPE1 cells at 10 uM incubated for 4 days by Syto60 staining based assay; type: toxicity, cell-based; conditions: human, tert-rpe1, 96 h, time 4 day
[18] = biological target: Ribosomal protein S6 kinase alpha-1 (Homo sapiens) (UniProt Q15418); test: Inhibition of RPS6KA1 kinase domain 1 (unknown origin) assessed as residual enzyme activity at 10 uM by Ambit kinase binding assay relative to control

- Activity [1]: 6%
- Activity [2]: 1.9%
- Activity [3]: 15%
- Activity [4]: 1.4%
- Activity [5]: 2.2%
- Activity [6]: 0.6%
- Activity [7]: 30%
Structure (SMILES): O=C1c2ccccc2-c2n[nH]c3cccc1c23

- Kd [8]: 2.9 µM
- inhibition [11]: Active
- Activity [12]: 16%
- Activity (Insulin receptor [13]): 0.15%
- Activity [14]: 12%
- Kd (Insulin receptor [16]): 0.47 µM
- Activity [18]: 29%
Structure (SMILES): COc1cc(N2CCC(O)CC2)ccc1Nc1cc(Nc2ccccc2S(=O)(=O)C(C)C)c2cc[nH]c2n1
- Activity (A549): Active
- Activity (MCF-10A): Toxic
- Activity (TERT-RPE1 [9]): 46.5
- Activity (HCT-116 [10]): Active
- Activity (HeLa S3): Active
- Activity (UTRM10): inactive
- Activity (U2OS): Active
- Activity (HCT-116 [15]): Active
- Activity (TERT-RPE1 [17]): Toxic
